Entries after “also recorded” stand apart in the source; their conditions may differ.
Legend:
other kinases = conditions: large panels of biochemical and binding assays; cited from earlier work
MET = conditions: biochemical assays; cited from earlier work
advanced solid tumors = conditions: Japanese patients with advanced solid tumors; cited from earlier work
[1] = test system: MET‐dysregulated advanced solid tumors; assay: Best overall response according to investigator; format: in vivo, human
In short: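 Patients with MET-dysregulated advanced solid tumours took oral twice-daily doses in 28-day cycles: 100–600 mg capsules or 400 mg tablets in escalation, and 600 mg capsules or 400 mg tablets in expansion. Tumours were assessed by CT, or by contrast MRI for GBM or when CT was contraindicated. Response was judged by the investigator per RECIST v1.0 (the ORR endpoint is defined per v1.1), or MacDonald criteria for GBM.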

MET‐dependent tumors = conditions: tolerable doses; animal models incl. NSCLC, HCC, GBM; cited from earlier work
[2] = dose‐expansion cohorts, N = 18 evaluable
[3] = escalation 400 mg bid tablet n=5
[4] = expansion RP2D gastric cancer n=9
[5] = expansion RP2D other indications n=18

Structure (SMILES): CNC(=O)c1ccc(-c2cnc3ncc(Cc4ccc5ncccc5c4)n3n2)cc1F [capmatinib]
- selectivity versus other kinases (other kinases): highly selective versus other kinases
- IC50 (MET): 0.13 nM
- best overall response stable disease (advanced solid tumors): 18.2%
- Best overall response: Complete response ([1]; all escalations N=38): 0 n (%)
- Best overall response: Partial response ([1]; all escalations N=38): 0 n (%)
- Best overall response: Progressive disease ([1]; all escalations N=38): 25 (66) n (%)
- Best overall response: Unknown ([1]; all escalations N=38): 3 (5) n (%)
- Best overall response: Complete response ([1]; all expansions RP2D N=38): 0 n (%)
- Best overall response: Partial response ([1]; all expansions RP2D N=38): 0 n (%)
- tumor shrinkage ([1]; dose escalation, 450 mg bid capsule, colon cancer and HCC): tumor shrinkage was observed in two patients; also recorded: tumor shrinkage was observed for two patients
- patients with best percentage change from baseline in sum of tumor diameters <0 [1, 2]: 7 n
- patients with best percentage change from baseline in sum of tumor diameters >0 [1, 2]: 11 n
- Best overall response: Complete response ([1]; escalation 100 mg bid n=4): 0 n (%)
- Best overall response: Partial response ([1]; escalation 100 mg bid n=4): 0 n (%)
- Best overall response: Progressive disease ([1]; escalation 100 mg bid n=4): 2 (50) n (%)
- Best overall response: Stable disease ([1]; escalation 100 mg bid n=4): 2 (50) n (%)
- Best overall response: Unknown ([1]; escalation 100 mg bid n=4): 0 n (%)
- Best overall response: Complete response ([1]; escalation 200 mg bid n=5): 0 n (%)
- Best overall response: Partial response ([1]; escalation 200 mg bid n=5): 0 n (%)
- Best overall response: Progressive disease ([1]; escalation 200 mg bid n=5): 4 (80) n (%)
- Best overall response: Stable disease ([1]; escalation 200 mg bid n=5): 1 (20) n (%)
- Best overall response: Unknown ([1]; escalation 200 mg bid n=5): 0 n (%)
- Best overall response: Complete response ([1]; escalation 250 mg bid n=4): 0 n (%)
- Best overall response: Partial response ([1]; escalation 250 mg bid n=4): 0 n (%)
- Best overall response: Stable disease ([1]; escalation 250 mg bid n=4): 1 (25) n (%)
- Best overall response: Unknown ([1]; escalation 250 mg bid n=4): 1 (25) n (%)
- Best overall response: Complete response ([1]; escalation 350 mg bid n=3): 0 n (%)
- Best overall response: Partial response ([1]; escalation 350 mg bid n=3): 0 n (%)
- Best overall response: Progressive disease ([1]; escalation 350 mg bid n=3): 2 (67) n (%)
- Best overall response: Stable disease ([1]; escalation 350 mg bid n=3): 1 (33) n (%)
- Best overall response: Unknown ([1]; escalation 350 mg bid n=3): 0 n (%)
- Best overall response: Complete response [1, 3]: 0 n (%)
- Best overall response: Partial response [1, 3]: 0 n (%)
- Best overall response: Progressive disease [1, 3]: 3 (60) n (%)
- Best overall response: Stable disease [1, 3]: 2 (40) n (%)
- Best overall response: Unknown [1, 3]: 0 n (%)
- Best overall response: Complete response ([1]; escalation 450 mg bid n=9): 0 n (%)
- Best overall response: Partial response ([1]; escalation 450 mg bid n=9): 0 n (%)
- Best overall response: Progressive disease ([1]; escalation 450 mg bid n=9): 6 (67) n (%)
- Best overall response: Stable disease ([1]; escalation 450 mg bid n=9): 2 (22) n (%)
- Best overall response: Unknown ([1]; escalation 450 mg bid n=9): 1 (11) n (%)
- Best overall response: Complete response ([1]; escalation 600 mg bid n=8): 0 n (%)
- Best overall response: Partial response ([1]; escalation 600 mg bid n=8): 0 n (%)
- Best overall response: Progressive disease ([1]; escalation 600 mg bid n=8): 6 (75) n (%)
- Best overall response: Stable disease ([1]; escalation 600 mg bid n=8): 1 (13) n (%)
- Best overall response: Unknown ([1]; escalation 600 mg bid n=8): 1 (13) n (%)
- Best overall response: Complete response ([1]; expansion RP2D HCC n=11): 0 n (%)
- Best overall response: Partial response ([1]; expansion RP2D HCC n=11): 0 n (%)
- Best overall response: Progressive disease ([1]; expansion RP2D HCC n=11): 1 (9.1) n (%)
- Best overall response: Stable disease ([1]; expansion RP2D HCC n=11): 5 (46) n (%)
- Best overall response: Unknown ([1]; expansion RP2D HCC n=11): 5 (46) n (%)
- Best overall response: Complete response [1, 4]: 0 n (%)
- Best overall response: Partial response [1, 4]: 0 n (%)
- Best overall response: Progressive disease [1, 4]: 3 (33) n (%)
- Best overall response: Stable disease [1, 4]: 2 (22) n (%)
- Best overall response: Unknown [1, 4]: 4 (44) n (%)
- Best overall response: Complete response [1, 5]: 0 n (%)
- Best overall response: Partial response [1, 5]: 0 n (%)
- Best overall response: Progressive disease [1, 5]: 9 (50) n (%)
- Best overall response: Stable disease [1, 5]: 5 (28) n (%)
- Best overall response: Unknown [1, 5]: 4 (22) n (%)
- stable disease ([1]; expansion, other advanced solid tumor types, five of 18 patients): 28%
- tumor reduction in patients with GCN ≥6 ([1]; expansion, two other solid tumor patients): substantial tumor reduction
- effect on MET‐dependent tumors (MET‐dependent tumors): regression of MET‐dependent tumors

Reference: paper PMC7004521 (Cancer Science, 2019)
